{"source": "ChEMBL document CHEMBL1132377", "about": "(J Med Chem, 1999)", "key": {"[1]": {"biological_target": "T1, Peptidyl-prolyl cis-trans isomerase FKBP1A (Homo sapiens, UniProt P62942)", "T1 sequence (P62942 whole entry)": "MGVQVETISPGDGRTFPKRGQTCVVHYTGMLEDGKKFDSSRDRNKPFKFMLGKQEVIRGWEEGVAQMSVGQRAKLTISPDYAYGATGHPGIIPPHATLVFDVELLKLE", "experiment": "Compound was evaluated for its inhibitory effect on human FK506 binding protein 12 by means of protease-coupled PPIase assay", "procedure,_shortened": "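Recombinant hFKBP12 (14 nM) preincubated ≥5 min with effectors (0.01–200 μM, diluted from DMSO stocks, organic solvent usually below 0.1% v/v) in 35 mM HEPES pH 7.8. Reaction started with Suc-Ala-Phe-Pro-Phe-pNA (24.0 μM); α-chymotrypsin (410 μg/mL) as isomer-specific protease; 4-nitroaniline release read at 390 nm, 10 °C. First-order k_enz derived; IC50 from concentration dependence; mean ± SD of three determinations.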"}, "[2]": {"system": "K562", "experiment": "Cytotoxicity against […] leukemic cell line, by means of standard proliferation assay", "type": "functional, cell-based", "conditions": "Homo sapiens"}, "[3]": {"system": "L929", "experiment": "Cytotoxicity against mouse L-929 fibroblast cell line, by means of standard proliferation assay", "type": "functional, cell-based"}, "[4]": {"system": "Rattus norvegicus", "experiment": "Effect on Axonal Regeneration following sciatic nerve neurotomy at a dose of 1 mg/kg after 10 weeks", "type": "functional", "procedure,_shortened": "(§1)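 Sciatic nerve of left hind leg lesioned (neurotomy) in 4-month-old female HAN:Wist rats under intramuscular Rompun (16 mg/kg)/Ketavet (125 mg/kg) anesthesia. Functional recovery scored from walking behavior. EDL muscle weights of the lesioned left limb and the unlesioned right limb compared, with weights related to protein concentration. Weight differences expressed as percentages relative to placebo; mean ± SD of n animals.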"}, "[5]": {"system": "Rattus norvegicus", "experiment": "Weight difference between EDL muscles of axotomized left hind limbs and corresponding right controls 10 weeks (dose=1 mg/kg)", "type": "functional, Muscle tissue", "procedure,_shortened": "as §1"}, "[6]": {"experiment": "Inhibition constant(Ki) for inhibition of PPIase activity of Escherichia coli FK506 binding protein 26 (Conc=1 uM) of FKBPs family", "procedure,_shortened": "(§2)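 Protease-coupled PPIase assay with α-chymotrypsin 410 μg/mL and Suc-Ala-Phe-Pro-Phe-pNA 24.0 μM. Enzyme was preincubated at least 5 min with inhibitor (0.01–200 μM) in 35 mM HEPES pH 7.8, DMSO usually below 0.1%. 4-Nitroaniline release was read at 390 nm, 10 °C, and first-order k_enz derived. Ki came from nonlinear competitive-inhibition fit; mean ± SD of three.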"}, "[7]": {"experiment": "Inhibition constant(Ki) for inhibition of PPIase activity of Escherichia coli parvulin (Conc=6 nM) of Parvulins sfamily"}, "[8]": {"experiment": "Inhibition constant(Ki) for inhibition of PPIase activity of Escherichia coli SlyD (Conc=2 uM) of FKBPs family", "procedure,_shortened": "(§3)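 PPIase assay coupled to trypsin 210 μg/mL, using Suc-Ala-Phe-Pro-Arg-pNA 34.0 μM (SlyD) or Ac-Ala-Ala-Ser(P)-Pro-Arg-pNA 26.0 μM (hPin1). Enzyme was preincubated at least 5 min with inhibitor (0.01–200 μM) in 35 mM HEPES pH 7.8. Absorbance at 390 nm was followed at 10 °C, and first-order catalytic rate constants were fitted to a competitive model.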"}, "[9]": {"biological_target": "Peptidyl-prolyl cis-trans isomerase NIMA-interacting 1 (Homo sapiens, UniProt Q13526)", "sequence (Q13526 whole entry)": "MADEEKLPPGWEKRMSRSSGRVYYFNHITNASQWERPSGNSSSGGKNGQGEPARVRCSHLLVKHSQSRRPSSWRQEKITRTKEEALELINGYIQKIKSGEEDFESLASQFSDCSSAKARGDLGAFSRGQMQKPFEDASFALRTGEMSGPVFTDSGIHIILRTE", "experiment": "Inhibition constant(Ki) for inhibition of PPIase activity of human Peptidyl-prolyl cis-trans isomerase NIMA-interacting 1 (Conc=4 nM) of Parvulins family", "procedure,_shortened": "as §3"}, "[10]": {"experiment": "Inhibition constant(Ki) for inhibition of PPIase activity of human Cyclophilin 18 (Conc=2 nM)", "procedure,_shortened": "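hCyp18 was expressed recombinantly in E. coli and assayed for PPIase activity with α-chymotrypsin 410 μg/mL and Suc-Ala-Phe-Pro-Phe-pNA 24.0 μM. It was preincubated at least 5 min with 0.01–200 μM inhibitor in 35 mM HEPES pH 7.8. 4-Nitroaniline was monitored at 390 nm, 10 °C, and constants were obtained by competitive nonlinear fit.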"}, "[11]": {"biological_target": "T1, Peptidyl-prolyl cis-trans isomerase FKBP1A", "experiment": "Inhibition constant(Ki) for inhibition of PPIase activity of human FK506 binding protein 12 (Conc=14 nM) of FKBPs family", "procedure,_shortened": "as §2"}, "[12]": {"experiment": "Inhibition constant(Ki) for inhibition of PPIase activity of Escherichia coli trigger factor (Conc=12 nM) of FKBPs family", "procedure,_shortened": "as §2"}, "[13]": {"system": "Rattus norvegicus", "experiment": "Effect on Axonal Regeneration following sciatic nerve neurotomy at a dose of 30 mg/kg after 10 weeks", "type": "functional", "procedure,_shortened": "(§4)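 Left sciatic nerve cut (neurotomy) in 4-month-old female HAN:Wist rats under intramuscular Rompun/Ketavet anaesthesia. A single 30 mg/kg dose was applied at the lesion site. Walking behaviour was scored up to 8 or 10 weeks after surgery. Values are % increase in rate of functional recovery versus placebo-treated rats, given as mean ± SD of n animals.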"}, "[14]": {"system": "Rattus norvegicus", "experiment": "Weight difference between EDL muscles of axotomized left hind limbs and corresponding right controls 10 weeks (dose=30 mg/kg)", "type": "functional, Muscle tissue", "procedure,_shortened": "(§5)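 Female HAN:Wist rats (4 months old) underwent left sciatic neurotomy with 30 mg/kg given locally at the lesion. EDL muscles were taken at 8 or 10 weeks and weighed relative to protein concentration. The % weight difference, lesioned left versus intact right limb, was expressed relative to placebo controls. Values are mean ± SD of n animals.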"}, "[15]": {"system": "Rattus norvegicus", "experiment": "Weight difference between EDL muscles of axotomized left hind limbs and corresponding right controls 8 weeks (dose=30 mg/kg)", "type": "functional, Muscle tissue", "procedure,_shortened": "as §5"}, "[16]": {"system": "Rattus norvegicus", "experiment": "Effect on Axonal Regeneration following sciatic nerve neurotomy at a dose of 30 mg/kg after 8 weeks", "type": "functional", "procedure,_shortened": "as §4"}}}
{"compound": "C[C@@H]1C[C@@H]([C@H](O)CC2CC(=O)NC(=O)C2)/C(=N\\O)[C@@H](C)C1", "values": [{"measurement": "IC50", "setting": "[1]", "value": 177, "unit": "µM"}, {"measurement": "IC50", "setting": "[2]", "value": 116, "unit": "µg/mL"}, {"measurement": "IC50", "setting": "[3]", "value": 86.9, "unit": "µg/mL"}]}
{"compound": "C[C@@H]1C[C@@H]([C@H](O)CC2CC(=O)N(CC(N)=O)C(=O)C2)C(=O)[C@@H](C)C1", "values": [{"measurement": "IC50", "setting": "[1]", "value": 21.6, "unit": "µM"}, {"measurement": "IC50", "setting": "[2]", "value": 4.6, "unit": "µg/mL"}, {"measurement": "IC50", "setting": "[3]", "value": 5.3, "unit": "µg/mL"}]}
{"compound": "C=CC[C@@H]1/C=C(\\C)C[C@H](C)C[C@H](OC)[C@H]2O[C@@](O)(C(=O)C(=O)N3CCCC[C@H]3C(=O)O[C@H](/C(C)=C/[C@@H]3CC[C@@H](O)[C@H](OC)C3)[C@H](C)[C@@H](O)CC1=O)[C@H](C)C[C@@H]2OC", "note": "[TACROLIMUS ANHYDROUS]", "values": [{"measurement": "Walking behaviour", "setting": "[4]", "value": 100, "unit": "%"}, {"measurement": "Weight difference", "setting": "[5]", "value": 18, "unit": "%"}]}
{"compound": "CCOC(=O)CN1C(=O)CC(C[C@@H](OC(=O)NC23C[C@H]4C[C@@H](C2)C[C@@H](C3)C4)[C@@H]2C[C@@H](C)C[C@H](C)C2=O)CC1=O", "values": [{"measurement": "IC50", "setting": "[1]", "value": "> 200", "unit": "µM"}]}
{"compound": "CC(=O)O[C@H](CC1CC(=O)NC(=O)C1)[C@@H]1C[C@@H](C)C[C@H](C)C1=O", "values": [{"measurement": "IC50", "setting": "[1]", "value": "> 200", "unit": "µM"}, {"measurement": "IC50", "setting": "[2]", "value": 1.1, "unit": "µg/mL"}, {"measurement": "IC50", "setting": "[3]", "value": 9.3, "unit": "µg/mL"}]}
{"compound": "C[C@@H]1C[C@@H]([C@H](O)CC2CC(=O)N(C)C(=O)C2)C(=O)[C@@H](C)C1", "values": [{"measurement": "IC50", "setting": "[1]", "value": 124, "unit": "µM"}, {"measurement": "IC50", "setting": "[2]", "value": 133, "unit": "µg/mL"}, {"measurement": "IC50", "setting": "[3]", "value": "> 200", "unit": "µg/mL"}]}
{"compound": "C[C@@H]1C[C@@H]([C@H](O)CC2CC(=O)NC(=O)C2)C(=O)[C@@H](C)C1", "note": "[CYCLOHEXIMIDE]", "values": [{"measurement": "IC50", "setting": "[1]", "value": 3.6, "unit": "µM"}, {"measurement": "IC50", "setting": "[2]", "value": "< 0.39", "unit": "µg/mL"}, {"measurement": "IC50", "setting": "[3]", "value": "< 0.39", "unit": "µg/mL"}, {"measurement": "Ki", "setting": "[6]", "value": 10.3, "unit": "µM"}, {"measurement": "Ki", "setting": "[7]", "value": 187, "unit": "µM"}, {"measurement": "Ki", "setting": "[8]", "value": "> 200", "unit": "µM"}, {"measurement": "Ki", "setting": "[9]", "value": "> 200", "unit": "µM"}, {"measurement": "Ki", "setting": "[10]", "value": "> 200", "unit": "µM"}, {"measurement": "Ki", "setting": "[11]", "value": 3.4, "unit": "µM"}, {"measurement": "Ki", "setting": "[12]", "value": "> 200", "unit": "µM"}]}
{"compound": "C[C@@H]1C[C@@H]([C@H](O)CC2CC(=O)N(Cc3ccccc3)C(=O)C2)C(=O)[C@@H](C)C1", "values": [{"measurement": "IC50", "setting": "[1]", "value": 117, "unit": "µM"}, {"measurement": "IC50", "setting": "[2]", "value": 81.6, "unit": "µg/mL"}, {"measurement": "IC50", "setting": "[3]", "value": 135, "unit": "µg/mL"}]}
{"compound": "CCOC(=O)CCCN1C(=O)CC(C[C@@H](O)[C@@H]2C[C@@H](C)C[C@H](C)C2=O)CC1=O", "values": [{"measurement": "IC50", "setting": "[1]", "value": 22.3, "unit": "µM"}, {"measurement": "IC50", "setting": "[2]", "value": 109, "unit": "µg/mL"}, {"measurement": "IC50", "setting": "[3]", "value": 145, "unit": "µg/mL"}]}
{"compound": "CCOC(=O)CN1C(=O)CC(C[C@@H](O)[C@@H]2C[C@@H](C)C[C@H](C)C2=O)CC1=O", "values": [{"measurement": "IC50", "setting": "[1]", "value": 4.4, "unit": "µM"}, {"measurement": "IC50", "setting": "[2]", "value": 64.9, "unit": "µg/mL"}, {"measurement": "IC50", "setting": "[3]", "value": 76.7, "unit": "µg/mL"}, {"measurement": "Walking behaviour", "setting": "[13]", "value": 14, "unit": "%"}, {"measurement": "Weight difference", "setting": "[14]", "value": 13, "unit": "%"}, {"measurement": "Weight difference", "setting": "[15]", "value": 20, "unit": "%"}, {"measurement": "Walking behaviour", "setting": "[16]", "value": 46, "unit": "%"}]}
{"compound": "C[C@@H]1C[C@@H]([C@H](O)CC2CC(=O)N(Cc3ccc(C#N)cc3)C(=O)C2)C(=O)[C@@H](C)C1", "values": [{"measurement": "IC50", "setting": "[1]", "value": 68.2, "unit": "µM"}, {"measurement": "IC50", "setting": "[2]", "value": 0.8, "unit": "µg/mL"}, {"measurement": "IC50", "setting": "[3]", "value": 1.4, "unit": "µg/mL"}]}
